In brackets after ≈: the same amount, converted by molar mass.
Columns and labels:
[1] = test system: Mycobacterium tuberculosis; assay: Antituberculosis activity against Mycobacterium tuberculosis H37Rv under anaerobic conditions by fluorescence based low-oxygen-recovery assay; type: functional
[2] = test system: Mycobacterium tuberculosis; assay: Antituberculosis activity against Mycobacterium tuberculosis H37Rv under aerobic conditions by microplate alamar blue assay; type: functional
[3] = Aqueous solubility of the compound in water at pH 7 by HPLC analysis; type: physicochemical
Outline: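 Solubility measured in water at pH 7 and 20 °C, quantified by HPLC.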

O=[N+]([O-])c1cn2c(n1)OC[C@@H](OCC#Cc1ccc(-c3ccc(F)cc3)cn1)C2
MIC [1]: 0.85 µM (≈ 0.335 µg/mL) | MIC [2]: 0.05 µM (≈ 0.0197 µg/mL)

O=[N+]([O-])c1cn2c(n1)OC[C@@H](Oc1ccc(-c3ccc(OC(F)(F)F)cc3)nc1)C2
solubility [3]: 0.27 µg/mL (≈ 0.639 µM) | MIC [1]: 1.5 µM (≈ 0.633 µg/mL) | MIC [2]: 0.14 µM (≈ 0.0591 µg/mL)

O=[N+]([O-])c1cn2c(n1)OC[C@@H](Oc1cc(-c3ccc(C(F)(F)F)nc3)ncn1)C2
MIC [1]: 62 µM (≈ 25.3 µg/mL) | MIC [2]: 3 µM (≈ 1.22 µg/mL)

O=[N+]([O-])c1cn2c(n1)OC[C@@H](OCCOc1ccc(C(F)(F)F)cn1)C2
solubility [3]: 42 µg/mL (≈ 112 µM) | MIC [1]: 26 µM (≈ 9.73 µg/mL) | MIC [2]: 0.38 µM (≈ 0.142 µg/mL)

O=[N+]([O-])c1cn2c(n1)OC[C@@H](OCCCC#Cc1ccc(C(F)(F)F)nc1)C2
solubility [3]: 16 µg/mL (≈ 40.4 µM) | MIC [1]: 9.2 µM (≈ 3.65 µg/mL) | MIC [2]: 0.12 µM (≈ 0.0476 µg/mL)

O=[N+]([O-])c1cn2c(n1)OC[C@@H](Oc1cccc(-c3ccc(OC(F)F)cc3)n1)C2
MIC [1]: 4.4 µM (≈ 1.78 µg/mL) | MIC [2]: 0.52 µM (≈ 0.21 µg/mL)

O=[N+]([O-])c1cn2c(n1)OC[C@@H](OCCCC#Cc1ccc(-c3ccc(F)cc3)cc1)C2
MIC [1]: 1.6 µM (≈ 0.674 µg/mL) | MIC [2]: 0.07 µM (≈ 0.0295 µg/mL)

O=[N+]([O-])c1cn2c(n1)OC[C@@H](Oc1cccc(-c3ccc(C(F)(F)F)nc3)n1)C2
MIC [1]: > 128 µM | MIC [2]: 5.7 µM (≈ 2.32 µg/mL)

CC(O[C@@H]1COc2nc([N+](=O)[O-])cn2C1)c1ccc(-c2ccc(F)cc2)cc1 (stereo partly drawn)
MIC [1]: 1.3 µM (≈ 0.498 µg/mL) | MIC [2]: 0.22 µM (≈ 0.0843 µg/mL)

O=[N+]([O-])c1cn2c(n1)OC[C@@H](OCCCc1ccc(OCc3ccccc3)cc1)C2
solubility [3]: 3.8 µg/mL (≈ 9.28 µM) | MIC [1]: 3.7 µM (≈ 1.51 µg/mL) | MIC [2]: 0.5 µM (≈ 0.205 µg/mL)

O=[N+]([O-])c1cn2c(n1)OC[C@@H](OCC#Cc1ccc(-c3ccc(C(F)(F)F)cc3)nc1)C2
MIC [1]: 0.58 µM (≈ 0.258 µg/mL) | MIC [2]: 0.07 µM (≈ 0.0311 µg/mL)

O=[N+]([O-])c1cn2c(n1)OC[C@@H](OCCOc1ccc(-c3ccc(C(F)(F)F)cc3)cc1)C2
MIC [1]: 104 µM (≈ 46.7 µg/mL) | MIC [2]: 0.04 µM (≈ 0.018 µg/mL)

O=[N+]([O-])c1cn2c(n1)OC[C@@H](OCCOc1ccc(-c3ccc(F)cc3)cc1)C2
MIC [1]: 3.4 µM (≈ 1.36 µg/mL) | MIC [2]: 0.04 µM (≈ 0.016 µg/mL)

O=[N+]([O-])c1cn2c(n1)OC[C@@H](OCC#Cc1ccc(C(F)(F)F)cn1)C2
solubility [3]: 8.4 µg/mL (≈ 22.8 µM) | MIC [1]: 3.3 µM (≈ 1.22 µg/mL) | MIC [2]: 0.12 µM (≈ 0.0442 µg/mL)

O=[N+]([O-])c1cn2c(n1)OC[C@@H](OCC#Cc1ccc(-c3ccc(F)cc3)nc1)C2
MIC [1]: 1 µM (≈ 0.394 µg/mL) | MIC [2]: 0.05 µM (≈ 0.0197 µg/mL)

O=[N+]([O-])c1cn2c(n1)OC[C@@H](OCC#Cc1ccc(-c3ccc(C(F)(F)F)nc3)cn1)C2
MIC [1]: 6.6 µM (≈ 2.94 µg/mL) | MIC [2]: 0.44 µM (≈ 0.196 µg/mL)

CC(O[C@@H]1COc2nc([N+](=O)[O-])cn2C1)c1ccc(-c2ccc(C(F)(F)F)cc2)cc1 (stereo partly drawn)
MIC [1]: 2.2 µM (≈ 0.953 µg/mL) | MIC [2]: 0.18 µM (≈ 0.078 µg/mL)

O=[N+]([O-])c1cn2c(n1)OC[C@@H](OC/C=C/c1ccc(-c3ccc(F)cc3)cc1)C2
MIC [1]: 3.1 µM (≈ 1.23 µg/mL) | MIC [2]: 0.09 µM (≈ 0.0356 µg/mL)

O=[N+]([O-])c1cn2c(n1)OC[C@@H](Oc1ccc(-c3ccc(C(F)(F)F)nc3)cn1)C2
MIC [1]: 14 µM (≈ 5.7 µg/mL) | MIC [2]: 0.42 µM (≈ 0.171 µg/mL)

O=[N+]([O-])c1cn2c(n1)OC[C@@H](OC/C=C/c1ccc(-c3ccc(OC(F)F)cc3)cc1)C2
MIC [1]: 4.3 µM (≈ 1.91 µg/mL) | MIC [2]: 0.08 µM (≈ 0.0355 µg/mL)

O=[N+]([O-])c1cn2c(n1)OC[C@@H](Oc1cc(-c3ccc(F)cc3)ccn1)C2
MIC [1]: 28 µM (≈ 9.98 µg/mL) | MIC [2]: 5.2 µM (≈ 1.85 µg/mL)

O=[N+]([O-])c1cn2c(n1)OC[C@@H](Oc1cc(-c3ccc(C(F)(F)F)nc3)ccn1)C2
MIC [1]: 27 µM (≈ 11 µg/mL) | MIC [2]: 3 µM (≈ 1.22 µg/mL)

O=[N+]([O-])c1cn2c(n1)OC[C@@H](Oc1ccnc(-c3ccc(C(F)(F)F)nc3)c1)C2
MIC [1]: > 128 µM | MIC [2]: 14 µM (≈ 5.7 µg/mL)

O=[N+]([O-])c1cn2c(n1)OC[C@@H](Oc1ccc(-c3ccc(C(F)(F)F)cc3)cn1)C2
MIC [1]: 12 µM (≈ 4.88 µg/mL) | MIC [2]: 0.1 µM (≈ 0.0406 µg/mL)

O=[N+]([O-])c1cn2c(n1)OC[C@@H](OCC#Cc1cccc(-c3ccc(C(F)(F)F)cc3)c1)C2
MIC [1]: 1.3 µM (≈ 0.576 µg/mL) | MIC [2]: 0.27 µM (≈ 0.12 µg/mL)

O=[N+]([O-])c1cn2c(n1)OC[C@@H](OCCOc1ccc(-c3ccc(C(F)(F)F)nc3)cc1)C2
MIC [1]: 4.1 µM (≈ 1.85 µg/mL) | MIC [2]: 0.025 µM (≈ 0.0113 µg/mL)

O=[N+]([O-])c1cn2c(n1)OC[C@@H](OCCOc1ccc(-c3ccc(C(F)(F)F)cc3)cn1)C2
MIC [1]: 3 µM (≈ 1.35 µg/mL) | MIC [2]: 0.02 µM (≈ 0.00901 µg/mL)

O=[N+]([O-])c1cn2c(n1)OC[C@@H](OCCOc1ncc(-c3ccc(C(F)(F)F)cc3)cn1)C2
MIC [1]: 5.4 µM (≈ 2.44 µg/mL) | MIC [2]: 0.12 µM (≈ 0.0542 µg/mL)

O=[N+]([O-])c1cn2c(n1)OC[C@@H](Oc1cc(-c3ccc(C(F)(F)F)cc3)ncn1)C2
MIC [1]: 17 µM (≈ 6.92 µg/mL) | MIC [2]: 0.8 µM (≈ 0.326 µg/mL)

O=[N+]([O-])c1cn2c(n1)OC[C@@H](OCCOc1ccc(-c3ccc(F)cc3)cn1)C2
MIC [1]: 2.4 µM (≈ 0.961 µg/mL) | MIC [2]: 0.02 µM (≈ 0.00801 µg/mL)

O=[N+]([O-])c1cn2c(n1)OC[C@@H](Oc1cccc(-c3ccc(C(F)(F)F)cc3)n1)C2
MIC [1]: 35 µM (≈ 14.2 µg/mL) | MIC [2]: 0.55 µM (≈ 0.223 µg/mL)

O=[N+]([O-])c1cn2c(n1)OC[C@@H](OCCOc1ncc(-c3ccc(C(F)(F)F)nc3)cn1)C2
MIC [1]: 56 µM (≈ 25.3 µg/mL) | MIC [2]: 0.63 µM (≈ 0.285 µg/mL)

O=[N+]([O-])c1cn2c(n1)OC[C@@H](Oc1cc(-c3ccc(F)cc3)ncn1)C2
MIC [1]: 15 µM (≈ 5.36 µg/mL) | MIC [2]: 0.99 µM (≈ 0.354 µg/mL)

O=[N+]([O-])c1cn2c(n1)OC[C@@H](OCC#Cc1ccc(-c3ccc(C(F)(F)F)cc3)cn1)C2
MIC [1]: 0.75 µM (≈ 0.333 µg/mL) | MIC [2]: 0.02 µM (≈ 0.00889 µg/mL)

From ChEMBL document CHEMBL1833943, “Synthesis and structure-activity relationships of varied ether linker analogues of the antitubercular drug (6S)-2-nitro-6-{[4-(trifluoromethoxy)benzyl]oxy}-6,7-dihydro-5h-imidazo[2,1-b][1,3]oxazine (PA-824)” (J Med Chem, 2011)
